Assay results from ChEMBL document CHEMBL1938272 (Bioorg Med Chem, 2012).
pIC50: −log10 of the molar value.

What was measured:
HEK293 = experiment: Inhibition of TNFalpha-activated NF-kappaB expressed in HEK293 cells at 50 uM by luciferase reporter gene assay; type: cell-based
RAW264.7 = experiment: Antiinflammatory activity in mouse RAW264.7 cells assessed as inhibition of LPS-induced NO production at 40 uM preincubated for 30 mins before LPS challenge by Griess method
Aromatase [1] = molecular target: T1, Aromatase (Homo sapiens, UniProt P11511)
T1 sequence (P11511 whole entry): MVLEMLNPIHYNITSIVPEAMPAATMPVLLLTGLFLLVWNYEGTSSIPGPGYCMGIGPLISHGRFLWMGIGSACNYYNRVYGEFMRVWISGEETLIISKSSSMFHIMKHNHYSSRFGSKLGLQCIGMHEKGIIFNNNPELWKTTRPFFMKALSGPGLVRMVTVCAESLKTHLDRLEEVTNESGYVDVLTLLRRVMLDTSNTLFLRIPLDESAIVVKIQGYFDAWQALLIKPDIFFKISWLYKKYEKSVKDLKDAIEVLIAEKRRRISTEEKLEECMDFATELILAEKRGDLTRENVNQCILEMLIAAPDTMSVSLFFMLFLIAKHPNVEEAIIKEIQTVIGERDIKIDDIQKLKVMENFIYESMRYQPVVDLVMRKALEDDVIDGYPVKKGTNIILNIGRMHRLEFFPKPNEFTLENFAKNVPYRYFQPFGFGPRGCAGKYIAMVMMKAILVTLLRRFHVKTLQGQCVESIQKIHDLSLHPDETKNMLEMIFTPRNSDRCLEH

[2] = molecular target: NAD(P)H dehydrogenase [quinone] 1 (Mus musculus) (UniProt Q64669); experiment: Induction of QR1-mediated cytoprotective activity in mouse BPrc1 cells at 50 uM assessed as cell survival; type: cell-based
[3] = molecular target: NAD(P)H dehydrogenase [quinone] 1 (Mus musculus) (UniProt Q64669); experiment: Induction of QR1-mediated cytoprotective activity in mouse Hepa-1c1c7 cells at 50 uM assessed as cell survival; type: cell-based
[4] = molecular target: NAD(P)H dehydrogenase [quinone] 1 (Mus musculus) (UniProt Q64669); experiment: Induction of QR1-mediated cytoprotective activity in mouse TAOc1 mutant Hepa cells at 50 uM assessed as cell survival; type: cell-based
[5] = system: Radical scavenging activity; experiment: Antioxidant activity assessed as DPPH free radical scavenging activity at 400 uM after 30 mins by spectrophotometry; type: functional
Aromatase [6] = molecular target: T1, Aromatase; conditions: 2 h, read-out: Imax
MCF7 = experiment: Antiproliferative activity against human MCF7 cells after 72 hrs by SRB assay; type: functional, cell-based; conditions: MCF7, 72 h
How it was run: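 MCF-7 breast cancer cells exposed to serially diluted compounds (DMSO) for 72 h at 37 °C in CO2 incubator; fixed with 10% trichloroacetic acid, stained with 0.4% SRB, OD read at 515 nm. Zero-day control of 1 × 10^4 cells per well processed after 30 min. Survival = (OD test − OD zero-day)/(OD control − OD zero-day) × 100; IC50 from survival.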

[7] = molecular target: NAD(P)H dehydrogenase [quinone] 1 (Mus musculus) (UniProt Q64669); experiment: Induction of QR1 activity in mouse Hepa-1c1c7 cells using MTT as substrate by spectrophotometry; type: cell-based
How it was run: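 Mouse hepatoma Hepa 1c1c7 cells were incubated with compound, then permeabilised with digitonin. QR1 activity was read as MTT reduction to formazan at 595 nm, with crystal violet total protein run in parallel. Induction ratio is activity versus control; CD is the concentration doubling activity, derived only when the ratio is above 2.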

[8] = molecular target: NAD(P)H dehydrogenase [quinone] 1 (Mus musculus) (UniProt Q64669); experiment: Induction of QR1 activity in mouse BPrc1 cells using MTT as substrate by spectrophotometry; type: cell-based
[9] = molecular target: NAD(P)H dehydrogenase [quinone] 1 (Mus musculus) (UniProt Q64669); experiment: Induction of QR1 activity in mouse TAOc1 mutant Hepa cells using MTT as substrate by spectrophotometry; type: cell-based

NAD(P)H dehydrogenase [quinone] 1 (Mus musculus), sequence (Q64669 whole entry): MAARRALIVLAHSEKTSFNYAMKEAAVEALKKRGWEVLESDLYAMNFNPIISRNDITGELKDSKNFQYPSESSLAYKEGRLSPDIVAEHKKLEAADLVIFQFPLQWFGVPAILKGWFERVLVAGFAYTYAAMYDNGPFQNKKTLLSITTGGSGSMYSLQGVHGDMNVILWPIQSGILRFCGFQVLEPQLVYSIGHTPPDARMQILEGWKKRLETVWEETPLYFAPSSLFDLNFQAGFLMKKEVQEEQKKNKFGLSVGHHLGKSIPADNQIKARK

Row | SMILES | inhibition (HEK293) | inhibition at 40 µM (RAW264.7) | pIC50 (Aromatase [1]) | Survival [2] | Survival [3] | Survival [4] | inhibition [5] | inhibition at 50 µM (Aromatase [6]) | pIC50 (MCF7) | CD [7] | CD [8] | CD [9]
1 | Brc1ccc(-c2nsc(-c3ccc(Br)cc3)n2)cc1 | 0% | 17.1% | < 4.30 | 60.3% | 87% | 80.1% | 0.8% | 37.4% | – | – | – | –
2 | Brc1ccccc1-c1nsc(-c2ccccc2Br)n1 | 0% | 9.1% | < 4.30 | 100% | 72.5% | 99.1% | 1.8% | 44.8% | 4.46 | – | – | –
3 | N#Cc1cccc(-c2nsc(-c3cccc(C#N)c3)n2)c1 | – | 26.4% | < 4.30 | – | 57.9% | – | 1.4% | 22.1% | – | – | – | –
4 | Cc1ccc(-c2nsc(-c3ccc(C)cc3)n2)cc1 | – | 9.6% | < 4.30 | – | 96.8% | – | 7.2% | 21.3% | – | – | – | –
5 | Ic1ccc(-c2nsc(-c3ccc(I)cc3)n2)cc1 | 0% | 20.3% | < 4.30 | – | 105% | – | – | 36.7% | – | – | – | –
6 | CC(C)(C)c1ccc(-c2nsc(-c3ccc(C(C)(C)C)cc3)n2)cc1 | 0% | 0.5% | < 4.30 | 85.1% | 47.5% | 74.1% | 2.9% | 43.5% | – | 27.7 µM | – | –
7 | Clc1cccc(-c2nsc(-c3cccc(Cl)c3Cl)n2)c1Cl | 0% | 21.4% | < 4.30 | 56.3% | 47% | 74.5% | 11.1% | 45.9% | 4.99 | 2 µM | – | –
8 | O=[N+]([O-])c1ccc(-c2nsc(-c3ccc([N+](=O)[O-])cc3)n2)cc1 | – | 1.6% | < 4.30 | – | 78.9% | – | 7.3% | 29.4% | – | – | – | –
9 | Oc1ccc(CCc2cc(O)cc(O)c2)cc1 [DIHYDRORESVERATROL] | 16.7% | 36.2% | < 4.30 | – | 82.6% | – | 14.7% | 37.8% | 4.52 | – | – | –
10 | Oc1ccc(/C=C/c2cc(O)cc(O)c2)cc1 | – | – | – | 86.3% | 88.7% | 86.3% | – | – | – | – | – | –
11 | Clc1ccccc1-c1nsc(-c2ccccc2Cl)n1 | – | -5.9% | < 4.30 | 83.8% | 75.2% | 100% | 2.8% | 49.7% | 4.45 | – | 34.6 µM | 44.3 µM
12 | Cc1ccc(-c2nsc(-c3ccc(C)cc3Br)n2)c(Br)c1 | 0% | 25% | < 4.30 | – | 49.6% | – | 3.4% | 48.3% | – | – | – | –
13 | Ic1cccc(-c2nsc(-c3cccc(I)c3)n2)c1 | 0% | 15.6% | < 4.30 | 77.3% | 103% | 73.6% | 14.3% | 30.6% | 4.43 | 3.1 µM | – | –
14 | c1ccc2cc(-c3nsc(-c4ccc5ccccc5c4)n3)ccc2c1 | – | 0.5% | < 4.30 | 98.1% | 88.8% | 96.9% | 1.1% | 15.8% | – | – | – | –
15 | FC(F)(F)c1ccc(-c2nsc(-c3ccc(C(F)(F)F)cc3)n2)cc1 | 0% | 8.5% | < 4.30 | 71% | 97.9% | 91% | 2.5% | 41% | – | – | – | –
16 | Clc1ccc(Cl)c(-c2nsc(-c3cc(Cl)ccc3Cl)n2)c1 | – | 17.9% | < 4.30 | 94.7% | 88.1% | 82.8% | 1% | 16.6% | 4.75 | – | 44.5 µM | 41 µM
17 | Fc1cccc(-c2nsc(-c3cccc(F)c3)n2)c1 | – | 3.2% | < 4.30 | 73.5% | 77.6% | 77.1% | 1.3% | 41.8% | 4.46 | – | – | –
18 | Clc1ccc(-c2nsc(-c3ccc(Cl)cc3)n2)cc1 | 0% | 5.1% | < 4.30 | 79.3% | 78.3% | 77.8% | 2.7% | 9.7% | – | 4 µM | – | –
19 | Clc1ccc(-c2nsc(-c3ccc(Cl)cc3Cl)n2)c(Cl)c1 | – | 25% | < 4.30 | 89.8% | 30.6% | 82.4% | 2.9% | 40.3% | – | – | – | –
20 | Fc1ccc(-c2nsc(-c3ccc(F)cc3)n2)cc1 | 0% | 22.2% | < 4.30 | 86.4% | 96.3% | 83% | 6.9% | 45.2% | 4.73 | – | – | –
21 | Clc1ccc(-c2nsc(-c3ccc(Cl)c(Cl)c3)n2)cc1Cl | – | 21.5% | < 4.30 | – | 80% | – | 9.6% | 23% | 4.63 | – | – | –
22 | Fc1ccccc1-c1nsc(-c2ccccc2F)n1 | – | 24.6% | < 4.30 | 88.4% | 86.2% | 82.5% | 3.8% | 53.2% | 4.50 | – | – | –
23 | N#Cc1ccc(-c2nsc(-c3ccc(C#N)cc3)n2)cc1 | – | -0.4% | < 4.30 | – | 46.2% | – | 6% | 38.5% | 4.50 | – | – | –
24 | Oc1ccc(/C=C\c2cc(O)cc(O)c2)cc1 | – | – | – | 77.8% | 89.3% | 100% | – | – | – | – | 49.7 µM | –
25 | FC(F)(F)c1ccccc1-c1nsc(-c2ccccc2C(F)(F)F)n1 | 0% | 6.7% | < 4.30 | 81% | 88.8% | 89.8% | 2.9% | 21.6% | – | – | – | –
26 | COc1ccc(-c2nsc(-c3ccc(OC)cc3)n2)cc1 | – | 1.7% | < 4.30 | – | 94.2% | – | 3.1% | 11.1% | 4.76 | – | – | –
27 | CCCCc1ccc(-c2nsc(-c3ccc(CCCC)cc3)n2)cc1 | – | -3.5% | < 4.30 | – | 100% | – | 2.1% | 35.5% | – | – | – | –
28 | Cc1cc(Br)ccc1-c1nsc(-c2ccc(Br)cc2C)n1 | 6.7% | 23.3% | < 4.30 | 95.9% | 71.3% | 68.6% | 2.2% | 47.8% | 4.40 | – | – | –
